# In ChEMBL document CHEMBL1132378, “Allosteric modulation of the adenosine A(1) receptor. Synthesis and biological evaluation of novel 2-amino-3-benzoylthiophenes as allosteric enhancers of agonist binding” (J Med Chem, 1999):
# What was measured:
# [1] = target: T1, Adenosine receptor A1 (Rattus norvegicus) (UniProt P25099); test: Enhancing activity at 10 uM PD 81,723 (100%) at Adenosine A1 receptor in rat brain cortex membranes; assay type: cell membranes
# T1 sequence (whole entry): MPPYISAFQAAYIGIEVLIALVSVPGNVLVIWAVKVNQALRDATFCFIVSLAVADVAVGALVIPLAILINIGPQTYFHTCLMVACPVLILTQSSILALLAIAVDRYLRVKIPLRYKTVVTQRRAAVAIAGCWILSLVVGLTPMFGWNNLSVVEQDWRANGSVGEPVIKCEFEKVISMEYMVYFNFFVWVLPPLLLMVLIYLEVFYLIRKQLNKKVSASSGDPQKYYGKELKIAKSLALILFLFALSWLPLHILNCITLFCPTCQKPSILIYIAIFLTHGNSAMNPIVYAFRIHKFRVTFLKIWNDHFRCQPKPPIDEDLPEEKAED
# Outline: (§1)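 Rat brain cortex membranes (ADA-treated, 2 U/mL at 37 °C) preincubated 2.5 h with 0.5 nM [3H]CCPA. Dissociation then started with 100 μM CPA, with or without 10 μM test compound. Bound [3H]CCPA measured after 1 h.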
# [2] = target: T1, Adenosine receptor A1 (Rattus norvegicus); test: Antagonistic activity expressed as percent displacement of 0.4 nM of [3H]DPCPX from adenosine A1 receptors in rat brain cortex membranes at 10 uM; assay type: functional, cell membranes; settings: Membrane
# Outline: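 Rat brain cortex membranes (ADA-treated, 2 U/mL at 37 °C before storage; 30 μg/mL) incubated 1 h at 25 °C in 50 mM Tris/HCl pH 7.4 with 0.4 nM [3H]DPCPX and 10 μM compound. Nonspecific binding defined by 10 μM CPA. Result is percent displacement of radioligand; n = 3–5.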
# Adenosine receptor A1 = target: T2, Adenosine receptor A1 (Rattus norvegicus, UniProt P25099); test: Enhanced 0.5 nM [3H]CCPA dissociation from adenosine A1 receptor of rat brain cortex membranes compared to 100 uM CPA
# T2 sequence (P25099 whole entry): T1 sequence (whole entry)
# Outline: as §1, with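 “h. Percent decrease in dissociation scaled between control (0%) and 10 μM PD 81,723 as reference (100%); n = 3.” for “h.”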
Structure (SMILES),Enhancement [1] [%],Antagonism [2] [%],EC50 (Adenosine receptor A1) [µM]
CCc1c(C)sc(N)c1C(=O)c1ccccc1,31.4,12.6,–
Nc1sc2c(c1C(=O)c1ccc([N+](=O)[O-])cc1)CCCC2,33.9,19.5,–
COC(=O)c1ccc(C(=O)c2c(N)sc3c2CCCC3)cc1,43.9,28.9,–
Cc1sc(N)c(C(=O)c2ccc(Cl)cc2)c1C,93.5,41,–
Nc1sc2c(c1C(=O)c1ccc(Cl)c(Cl)c1)CCCC2,151,34.7,6.2
CCc1c(C)sc(N)c1C(=O)c1cccc(Cl)c1,29.9,22.3,–
Nc1sc2c(c1C(=O)c1cccc(I)c1)CCCC2,113,65.8,–
Nc1sc2c(c1C(=O)c1cccc(Cl)c1)CCCC2,92.7,50.6,10.5
CCc1c(C)sc(N)c1C(=O)c1ccc(Cl)cc1,97.2,19.8,–
Nc1sc2c(c1C(=O)c1ccc(I)cc1)CCCC2,155,64.4,4.5
Cc1sc(N)c(C(=O)c2ccccc2)c1C,8,13.9,–
Nc1sc2c(c1C(=O)c1ccc(Br)cc1)CCCC2,128,41.6,16.4
Nc1sc2c(c1C(=O)c1cccc(C(F)(F)F)c1)CCCC2,122,32.2,6
Nc1sc2c(c1C(=O)c1ccc(C(F)(F)F)cc1)CCCC2,131,56.7,4.7
Cc1sc(N)c(C(=O)c2cccc(C(F)(F)F)c2)c1C,100,39.5,14.7
CCc1c(C)sc(N)c1C(=O)c1cccc(C(F)(F)F)c1,112,5.4,–
Nc1sc2c(c1C(=O)c1ccc(C(=O)O)cc1)CCCC2,28.6,–,–
Nc1sc2c(c1C(=O)c1ccc(Cl)cc1)CCCC2 [T-62],123,39.9,6.8
Nc1sc2c(c1C(=O)c1ccccc1Cl)CCCC2,72.5,35.1,–
Cc1sc(N)c(C(=O)c2cccc(Cl)c2)c1C,80.3,18.7,–
Cc1ccc(C(=O)c2c(N)sc3c2CCCC3)cc1,137,30.3,34.9

# Further lines, results first:
Enhancement [1] [%],Antagonism [2] [%],EC50 (Adenosine receptor A1) [µM],Structure (SMILES)
13.8,71.8,–,Nc1sc2c(c1C(=O)c1ccccc1)CCN(C(=O)c1ccccc1)C2
52.8,67.1,–,Nc1sc2c(c1C(=O)c1ccccc1)CCN(Cc1ccccc1)C2
69,52.2,–,Nc1sc2c(c1C(=O)c1ccccc1)CCN(Cc1ccc(Cl)cc1)C2
47.2,34.7,–,Nc1sc2c(c1C(=O)c1ccccc1)CCCC2
174,51,9.2,Nc1sc2c(c1C(=O)c1ccc(Cl)c(Cl)c1)CCN(Cc1ccccc1)C2
132,60.9,11.3,Nc1sc2c(c1C(=O)c1ccc(Cl)cc1)CCN(Cc1ccccc1)C2
106,80.1,15.1,Nc1sc2c(c1C(=O)c1ccccc1)CCN(Cc1cccc(Cl)c1)C2
106,45.7,32,Nc1sc2c(c1C(=O)c1ccc(Cl)cc1)CCN(Cc1ccc(Cl)c(Cl)c1)C2
57,4,–,Nc1sc2c(c1C(=O)c1ccccc1)CCN(Cc1ccc(Cl)c(Cl)c1)C2
